Assay results as given in ChEMBL document CHEMBL1142361, “Phenylglycine and phenylalanine derivatives as potent and selective HDAC1 inhibitors (SHI-1)” (Bioorg Med Chem Lett, 2008).
Converted amounts (≈) assume the structure as drawn.

Tests used:
HCT-116 = assay: Antiproliferative activity against human HCT116 cells after 72 hrs; assay type: functional
[1] = Log D at pH 7 by HPLC; assay type: physicochemical; settings: buffer
[2] = Aqueous solubility at pH 7 by HPLC; assay type: physicochemical; settings: buffer
Outline: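 A 200 µM sample in PBS-buffered water at pH 7 was agitated 24 h at room temperature and then filtered. A 100 µM reference was fully dissolved in MeOH:MeCN:DMSO (8:1:1). Both were run by the same high-throughput HPLC method, and the peak areas were compared to give the dissolved concentration. The assay caps at 200 µM.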

[3] = Half life in rhesus monkey at 0.5 mg/kg, iv and 1 mg/kg, po; assay type: ADME, organism-based, Macaca mulatta; settings: in vivo
[4] = Volume of distribution at steady state in rat at 2 mg/kg, iv and 4 mg/kg, po; assay type: ADME, organism-based; settings: in vivo, read-out: Vdss
[5] = Volume of distribution at steady state in rhesus monkey at 0.5 mg/kg, iv and 1 mg/kg, po; assay type: ADME, organism-based, Macaca mulatta; settings: in vivo, read-out: Vdss
[6] = Volume of distribution at steady state in dog at 0.5 mg/kg, iv and 1 mg/kg, po; assay type: ADME, organism-based, Canis lupus familiaris; settings: in vivo, read-out: Vdss
[7] = Clearance in rhesus monkey at 0.5 mg/kg, iv and 1 mg/kg, po; assay type: ADME, organism-based, Macaca mulatta; settings: in vivo
[8] = Bioavailability in rhesus monkey at 1 mg/kg, po; assay type: ADME, organism-based, Macaca mulatta; settings: in vivo
[9] = Drug level in HCT116 cells xenografted mouse plasma at ip qd after 2 hrs on day 21
[10] = Selectivity for HDAC1 over HDAC11
[11] = Selectivity for HDAC1 over HDAC2
[12] = Half life in rat at 2 mg/kg, iv and 4 mg/kg, po; assay type: ADME, organism-based; settings: in vivo
[13] = biological target: Histone deacetylase 4 (Homo sapiens) (UniProt P56524); assay: Inhibition of HDAC4
Histone deacetylase 4 (Homo sapiens), sequence (P56524 whole entry): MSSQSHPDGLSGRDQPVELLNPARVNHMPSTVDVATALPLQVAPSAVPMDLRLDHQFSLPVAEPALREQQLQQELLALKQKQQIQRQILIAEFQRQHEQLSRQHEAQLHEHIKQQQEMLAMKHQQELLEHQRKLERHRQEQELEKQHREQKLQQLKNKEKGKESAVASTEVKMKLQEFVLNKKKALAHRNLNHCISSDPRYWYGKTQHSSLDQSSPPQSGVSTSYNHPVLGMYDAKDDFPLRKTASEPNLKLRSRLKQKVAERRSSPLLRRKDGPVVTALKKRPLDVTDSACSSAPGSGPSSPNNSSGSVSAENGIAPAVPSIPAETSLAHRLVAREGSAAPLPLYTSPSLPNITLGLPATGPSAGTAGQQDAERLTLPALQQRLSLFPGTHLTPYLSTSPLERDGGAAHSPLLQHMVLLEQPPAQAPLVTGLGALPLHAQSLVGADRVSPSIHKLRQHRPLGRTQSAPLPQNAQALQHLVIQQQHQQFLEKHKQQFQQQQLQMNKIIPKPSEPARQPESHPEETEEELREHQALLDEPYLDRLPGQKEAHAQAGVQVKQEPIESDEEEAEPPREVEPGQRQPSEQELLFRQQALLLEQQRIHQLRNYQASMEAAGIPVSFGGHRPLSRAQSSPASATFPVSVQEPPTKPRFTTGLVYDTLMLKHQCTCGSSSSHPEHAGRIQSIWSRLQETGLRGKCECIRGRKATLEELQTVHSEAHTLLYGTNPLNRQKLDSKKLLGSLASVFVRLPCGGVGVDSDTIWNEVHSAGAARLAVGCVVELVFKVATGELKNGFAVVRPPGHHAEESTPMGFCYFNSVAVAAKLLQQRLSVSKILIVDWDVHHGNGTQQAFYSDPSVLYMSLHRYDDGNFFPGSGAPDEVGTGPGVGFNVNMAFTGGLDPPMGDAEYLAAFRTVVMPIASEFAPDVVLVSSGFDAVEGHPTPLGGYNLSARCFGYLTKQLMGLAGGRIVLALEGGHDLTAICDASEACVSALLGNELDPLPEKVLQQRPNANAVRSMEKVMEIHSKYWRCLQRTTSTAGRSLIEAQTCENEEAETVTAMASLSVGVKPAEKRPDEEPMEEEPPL

[14] = Drug level in HCT116 cells xenografted mouse plasma at 65 mg/kg, ip qd after 4 hrs on day 21; assay type: ADME, organism-based, HCT-116; set-up: dose 65 mg/kg, route intraperitoneal
Outline: (§1)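 Mice bearing HCT116 xenografts were dosed ip in a 21-day study at 50, 65 and 80 mg/kg alongside vehicle. Plasma drug levels were measured 2, 4 and 24 h post-dose.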

[15] = biological target: T1, Histone deacetylase 7 (Homo sapiens) (UniProt Q8WUI4); assay: Inhibition of HDAC7
T1 sequence (whole entry): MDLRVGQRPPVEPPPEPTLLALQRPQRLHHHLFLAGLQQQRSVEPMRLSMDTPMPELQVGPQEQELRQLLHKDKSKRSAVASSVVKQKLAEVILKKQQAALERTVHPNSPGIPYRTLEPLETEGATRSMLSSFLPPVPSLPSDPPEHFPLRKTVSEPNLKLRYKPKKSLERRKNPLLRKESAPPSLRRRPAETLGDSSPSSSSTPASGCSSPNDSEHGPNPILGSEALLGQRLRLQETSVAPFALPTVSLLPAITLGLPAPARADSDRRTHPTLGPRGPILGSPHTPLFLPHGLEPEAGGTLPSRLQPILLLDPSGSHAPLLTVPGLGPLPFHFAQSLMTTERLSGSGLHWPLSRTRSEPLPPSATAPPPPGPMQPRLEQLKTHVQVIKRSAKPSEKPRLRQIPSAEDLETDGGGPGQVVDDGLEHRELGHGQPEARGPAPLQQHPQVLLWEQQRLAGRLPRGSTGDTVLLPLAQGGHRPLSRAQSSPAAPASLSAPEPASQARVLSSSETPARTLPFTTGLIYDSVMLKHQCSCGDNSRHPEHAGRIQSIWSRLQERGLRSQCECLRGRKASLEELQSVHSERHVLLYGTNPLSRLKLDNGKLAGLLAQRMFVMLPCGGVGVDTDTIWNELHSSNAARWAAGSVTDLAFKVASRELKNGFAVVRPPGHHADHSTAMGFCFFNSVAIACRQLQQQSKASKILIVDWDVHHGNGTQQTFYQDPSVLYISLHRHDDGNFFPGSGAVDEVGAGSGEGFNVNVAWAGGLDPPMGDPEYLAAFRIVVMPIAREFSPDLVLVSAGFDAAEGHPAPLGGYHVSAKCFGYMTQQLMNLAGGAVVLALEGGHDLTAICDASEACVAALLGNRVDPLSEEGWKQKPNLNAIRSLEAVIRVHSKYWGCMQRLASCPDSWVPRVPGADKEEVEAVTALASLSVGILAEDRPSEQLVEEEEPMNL

[16] = Drug level in HCT116 cells xenografted mouse plasma at ip qd after 4 hrs on day 21
[17] = Selectivity for HDAC1 over HDAC4
[18] = Selectivity for HDAC1 over HDAC6
[19] = Bioavailability in rat at 4 mg/kg, po; assay type: ADME, organism-based; settings: in vivo
[20] = Drug level in HCT116 cells xenografted mouse plasma at ip qd after 24 hrs on day 21
[21] = biological target: Histone deacetylase 3 (Homo sapiens) (UniProt O15379); assay: Inhibition of HDAC3
Histone deacetylase 3 (Homo sapiens), sequence (O15379 whole entry): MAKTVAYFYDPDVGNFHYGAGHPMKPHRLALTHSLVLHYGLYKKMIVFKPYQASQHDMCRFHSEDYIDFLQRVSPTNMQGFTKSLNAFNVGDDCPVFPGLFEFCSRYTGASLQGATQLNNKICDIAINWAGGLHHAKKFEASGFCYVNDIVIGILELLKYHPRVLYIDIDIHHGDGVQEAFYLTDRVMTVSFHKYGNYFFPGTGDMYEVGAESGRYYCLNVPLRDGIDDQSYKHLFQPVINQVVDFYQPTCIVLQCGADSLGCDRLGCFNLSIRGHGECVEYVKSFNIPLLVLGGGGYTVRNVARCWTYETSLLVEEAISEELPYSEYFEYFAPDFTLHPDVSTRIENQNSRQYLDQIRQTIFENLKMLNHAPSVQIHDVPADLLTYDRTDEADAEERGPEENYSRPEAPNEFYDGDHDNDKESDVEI

[22] = Drug level in HCT116 cells xenografted mouse plasma at 65 mg/kg, ip qd after 24 hrs on day 21; assay type: ADME, organism-based, HCT-116; set-up: dose 65 mg/kg, route intraperitoneal; outline: as §1
[23] = biological target: Histone deacetylase 5 (Homo sapiens) (UniProt Q9UQL6); assay: Inhibition of HDAC5
Histone deacetylase 5 (Homo sapiens), sequence (Q9UQL6 whole entry): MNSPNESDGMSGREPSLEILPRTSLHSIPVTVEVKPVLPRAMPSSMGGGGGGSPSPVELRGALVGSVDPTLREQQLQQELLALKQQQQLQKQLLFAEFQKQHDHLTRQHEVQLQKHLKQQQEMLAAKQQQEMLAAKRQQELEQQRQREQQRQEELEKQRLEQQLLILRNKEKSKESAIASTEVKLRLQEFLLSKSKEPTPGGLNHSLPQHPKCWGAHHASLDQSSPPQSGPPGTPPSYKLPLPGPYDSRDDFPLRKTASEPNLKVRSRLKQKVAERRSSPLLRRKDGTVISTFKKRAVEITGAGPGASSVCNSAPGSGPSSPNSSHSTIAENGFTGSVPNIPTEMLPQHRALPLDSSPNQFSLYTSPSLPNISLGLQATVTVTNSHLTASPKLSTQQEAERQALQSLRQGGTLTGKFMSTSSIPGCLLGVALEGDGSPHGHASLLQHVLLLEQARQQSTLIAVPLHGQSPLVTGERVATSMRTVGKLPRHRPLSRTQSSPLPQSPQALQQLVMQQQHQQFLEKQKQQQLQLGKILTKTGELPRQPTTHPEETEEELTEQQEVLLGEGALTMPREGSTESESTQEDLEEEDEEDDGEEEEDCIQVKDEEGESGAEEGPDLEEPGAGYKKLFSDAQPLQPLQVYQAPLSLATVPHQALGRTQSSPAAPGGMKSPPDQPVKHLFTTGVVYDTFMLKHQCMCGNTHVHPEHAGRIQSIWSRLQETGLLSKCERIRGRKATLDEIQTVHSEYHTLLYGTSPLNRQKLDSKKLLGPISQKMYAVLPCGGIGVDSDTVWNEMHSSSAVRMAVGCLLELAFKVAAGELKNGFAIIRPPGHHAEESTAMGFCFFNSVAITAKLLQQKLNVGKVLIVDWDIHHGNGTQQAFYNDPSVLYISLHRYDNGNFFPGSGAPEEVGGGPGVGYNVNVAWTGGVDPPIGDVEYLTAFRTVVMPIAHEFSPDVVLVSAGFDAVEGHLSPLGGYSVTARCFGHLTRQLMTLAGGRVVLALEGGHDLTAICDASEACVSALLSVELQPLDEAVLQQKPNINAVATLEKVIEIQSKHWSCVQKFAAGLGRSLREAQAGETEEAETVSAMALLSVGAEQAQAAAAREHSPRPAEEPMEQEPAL

[24] = Selectivity for HDAC1 over HDAC7
[25] = Drug level in HCT116 cells xenografted mouse plasma at 65 mg/kg, ip qd after 2 hrs on day 21; assay type: ADME, organism-based, HCT-116; set-up: dose 65 mg/kg, route intraperitoneal; outline: as §1
[26] = Selectivity for HDAC1 over HDAC5
[27] = Clearance in rat at 2 mg/kg, iv and 4 mg/kg, po; assay type: ADME, organism-based; settings: in vivo
[28] = biological target: T2, Protein deacetylase HDAC6 (Homo sapiens) (UniProt Q9UBN7); assay: Inhibition of HDAC6
T2 sequence (whole entry): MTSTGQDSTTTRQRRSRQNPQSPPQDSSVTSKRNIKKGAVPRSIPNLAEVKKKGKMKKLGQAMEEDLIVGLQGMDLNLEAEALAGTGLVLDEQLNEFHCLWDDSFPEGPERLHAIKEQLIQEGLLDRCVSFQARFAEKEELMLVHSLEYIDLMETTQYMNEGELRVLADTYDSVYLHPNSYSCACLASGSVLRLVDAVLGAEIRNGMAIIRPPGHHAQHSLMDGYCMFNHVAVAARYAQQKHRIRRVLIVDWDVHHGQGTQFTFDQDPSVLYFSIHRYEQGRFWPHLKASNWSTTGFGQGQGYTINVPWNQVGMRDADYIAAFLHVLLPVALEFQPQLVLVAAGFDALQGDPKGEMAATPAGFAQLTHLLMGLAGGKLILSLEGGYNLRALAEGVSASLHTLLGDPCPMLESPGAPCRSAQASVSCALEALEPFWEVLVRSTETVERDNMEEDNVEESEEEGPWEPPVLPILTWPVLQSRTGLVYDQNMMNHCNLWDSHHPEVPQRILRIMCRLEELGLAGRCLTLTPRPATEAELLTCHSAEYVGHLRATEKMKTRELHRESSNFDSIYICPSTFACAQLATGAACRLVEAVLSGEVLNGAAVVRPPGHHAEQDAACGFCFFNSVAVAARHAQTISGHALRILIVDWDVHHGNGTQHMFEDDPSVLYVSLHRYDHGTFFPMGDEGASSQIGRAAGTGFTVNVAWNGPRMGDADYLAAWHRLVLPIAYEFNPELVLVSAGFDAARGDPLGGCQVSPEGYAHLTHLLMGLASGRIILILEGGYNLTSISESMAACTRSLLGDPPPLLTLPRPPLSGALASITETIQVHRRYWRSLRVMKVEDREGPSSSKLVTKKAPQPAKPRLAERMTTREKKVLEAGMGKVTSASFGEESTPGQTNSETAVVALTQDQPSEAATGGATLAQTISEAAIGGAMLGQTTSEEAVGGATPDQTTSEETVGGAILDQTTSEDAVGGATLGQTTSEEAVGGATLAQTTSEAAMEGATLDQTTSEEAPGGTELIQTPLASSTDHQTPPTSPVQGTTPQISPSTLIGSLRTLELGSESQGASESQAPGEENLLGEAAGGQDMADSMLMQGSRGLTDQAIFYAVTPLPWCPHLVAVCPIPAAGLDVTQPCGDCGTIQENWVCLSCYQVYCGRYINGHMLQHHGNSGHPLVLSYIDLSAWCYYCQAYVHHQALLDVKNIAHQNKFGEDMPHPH

[29] = Selectivity for HDAC1 over HDAC3
[30] = Half life in dog at 0.5 mg/kg, iv and 1 mg/kg, po; assay type: ADME, organism-based, Canis lupus familiaris; settings: in vivo
[31] = Clearance in dog at 0.5 mg/kg, iv and 1 mg/kg, po; assay type: ADME, organism-based, Canis lupus familiaris; settings: in vivo
[32] = Bioavailability in dog at 1 mg/kg, po; assay type: ADME, organism-based, Canis lupus familiaris; settings: in vivo
[33] = biological target: T3, Histone deacetylase 11 (Homo sapiens) (UniProt Q96DB2); assay: Inhibition of HDAC11
T3 sequence (whole entry): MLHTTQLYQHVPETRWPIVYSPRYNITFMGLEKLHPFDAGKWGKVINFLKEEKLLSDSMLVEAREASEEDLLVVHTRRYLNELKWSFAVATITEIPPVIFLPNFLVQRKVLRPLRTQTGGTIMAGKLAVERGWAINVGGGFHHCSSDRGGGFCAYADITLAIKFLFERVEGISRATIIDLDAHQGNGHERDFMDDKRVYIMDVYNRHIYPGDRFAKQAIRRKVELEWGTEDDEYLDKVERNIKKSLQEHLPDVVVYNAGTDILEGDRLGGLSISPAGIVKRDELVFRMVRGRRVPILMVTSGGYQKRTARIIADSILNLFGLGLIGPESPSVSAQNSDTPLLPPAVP

[34] = biological target: T4, Histone deacetylase 8 (Homo sapiens) (UniProt Q9BY41); assay: Inhibition of HDAC8
T4 sequence (whole entry): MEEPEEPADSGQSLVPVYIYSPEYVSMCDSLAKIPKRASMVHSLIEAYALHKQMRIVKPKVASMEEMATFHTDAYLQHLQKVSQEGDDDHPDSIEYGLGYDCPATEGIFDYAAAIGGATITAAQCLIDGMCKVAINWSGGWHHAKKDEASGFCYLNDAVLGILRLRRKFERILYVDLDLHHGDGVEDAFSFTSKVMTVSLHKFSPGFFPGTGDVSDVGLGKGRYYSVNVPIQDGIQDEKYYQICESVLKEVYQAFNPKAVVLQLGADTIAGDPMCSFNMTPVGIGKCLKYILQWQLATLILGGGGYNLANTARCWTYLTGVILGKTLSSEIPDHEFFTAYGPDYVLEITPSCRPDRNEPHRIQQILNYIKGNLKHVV

[35] = Selectivity for HDAC1 over HDAC8
[36] = biological target: Voltage-gated inwardly rectifying potassium channel KCNH2 (Homo sapiens, UniProt Q12809); assay: Inhibition of human ERG
Voltage-gated inwardly rectifying potassium channel KCNH2, sequence (Q12809 whole entry): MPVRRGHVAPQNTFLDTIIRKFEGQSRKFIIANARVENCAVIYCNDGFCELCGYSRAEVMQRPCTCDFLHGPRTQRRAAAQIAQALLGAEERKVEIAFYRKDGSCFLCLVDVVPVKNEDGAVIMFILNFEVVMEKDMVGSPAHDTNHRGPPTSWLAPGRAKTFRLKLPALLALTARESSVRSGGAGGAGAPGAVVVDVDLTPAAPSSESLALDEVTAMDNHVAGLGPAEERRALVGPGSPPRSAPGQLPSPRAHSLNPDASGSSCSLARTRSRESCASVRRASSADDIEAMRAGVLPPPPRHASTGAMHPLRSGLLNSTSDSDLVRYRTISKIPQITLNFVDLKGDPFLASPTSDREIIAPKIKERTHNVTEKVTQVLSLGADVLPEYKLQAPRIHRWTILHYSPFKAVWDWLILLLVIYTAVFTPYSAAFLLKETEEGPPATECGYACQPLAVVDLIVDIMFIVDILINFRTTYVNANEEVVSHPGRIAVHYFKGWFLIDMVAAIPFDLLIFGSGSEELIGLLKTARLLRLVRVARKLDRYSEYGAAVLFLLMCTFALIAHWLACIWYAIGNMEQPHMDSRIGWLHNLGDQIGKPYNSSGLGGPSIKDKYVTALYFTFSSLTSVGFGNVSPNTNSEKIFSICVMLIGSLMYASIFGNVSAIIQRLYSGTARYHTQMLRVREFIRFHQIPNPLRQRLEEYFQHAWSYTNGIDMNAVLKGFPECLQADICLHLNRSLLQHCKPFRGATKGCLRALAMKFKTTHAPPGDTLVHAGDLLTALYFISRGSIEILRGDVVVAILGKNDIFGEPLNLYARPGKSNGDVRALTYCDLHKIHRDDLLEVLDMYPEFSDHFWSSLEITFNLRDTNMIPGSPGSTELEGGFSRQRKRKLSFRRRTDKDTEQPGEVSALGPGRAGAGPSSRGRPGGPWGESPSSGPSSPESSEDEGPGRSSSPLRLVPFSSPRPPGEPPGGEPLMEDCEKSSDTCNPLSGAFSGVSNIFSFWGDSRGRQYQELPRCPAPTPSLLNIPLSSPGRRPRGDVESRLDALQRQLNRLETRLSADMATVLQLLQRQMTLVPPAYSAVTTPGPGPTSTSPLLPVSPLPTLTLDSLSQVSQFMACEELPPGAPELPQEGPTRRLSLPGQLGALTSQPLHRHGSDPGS

CNC(=O)NC(C(=O)NC)c1ccc(C(=O)Nc2cc(-c3cccs3)ccc2N)cc1 (stereo unspecified)
Activity (HCT-116): 960 nM

Nc1ccc(-c2cccs2)cc1NC(=O)c1ccc(C(N)C(=O)O)cc1 (stereo unspecified)
Activity (HCT-116): >20000 nM

Nc1ccc(-c2ccccc2)cc1NC(=O)c1ccccc1
Activity (HCT-116): 1700 nM

NC(=O)C(N)c1ccc(C(=O)Nc2cc(-c3cccs3)ccc2N)cc1 (stereo unspecified)
logD [1]: 1.49
solubility [2]: 185 µM (≈ 67.8 µg/mL)
Activity (HCT-116): 350 nM

CN(C)C(=O)C(N)c1ccc(C(=O)Nc2cc(-c3cccs3)ccc2N)cc1 (stereo unspecified)
Activity (HCT-116): 420 nM

CNC(=O)C(NC(C)=O)c1ccc(C(=O)Nc2cc(-c3cccs3)ccc2N)cc1 (stereo unspecified)
Activity (HCT-116): 620 nM

CNC(=O)C(N)c1ccc(C(=O)Nc2cc(-c3cccs3)ccc2N)cc1 (stereo unspecified)
half-life [3]: 96 min
Vd [4]: 7.6 L/kg
Vd [5]: 1.6 L/kg
logD [1]: 1.57
Vd [6]: 3.2 L/kg
clearance [7]: 16 mL/min/kg
bioavailability [8]: 5%
concentration at 2 h [9]: 17.9 µM
Selectivity ratio [10]: 360
Selectivity ratio [11]: 13
half-life [12]: 354 min
Activity [13]: > 50 µM
solubility [2]: 185 µM (≈ 70.4 µg/mL)
concentration at 4 h [14]: 10 µM
Activity [15]: > 50 µM
concentration at 4 h [16]: 4.1 µM
Selectivity ratio [17]: > 5000
Selectivity ratio [18]: > 5000
bioavailability [19]: 27%
concentration at 24 h [20]: 10 nM
Activity [21]: 3.4 µM
concentration at 24 h [22]: 20 nM
Activity [23]: > 50 µM
Selectivity ratio [24]: > 5000
concentration at 2 h [25]: 28.6 µM
Selectivity ratio [26]: > 5000
clearance [27]: 38 mL/min/kg
Activity (HCT-116): 450 nM
Activity [28]: > 50 µM
Selectivity ratio [29]: 340
half-life [30]: 324 min
clearance [31]: 11 mL/min/kg
bioavailability [32]: 17%
Activity [33]: 3.6 µM
Activity [34]: 35 µM
Selectivity ratio [35]: 3500

NC(=O)[C@H](N)c1ccc(C(=O)Nc2cc(-c3cccs3)ccc2N)cc1
Activity (HCT-116): 350 nM

CNC(=O)[C@H](N)c1ccc(C(=O)Nc2cc(-c3cccs3)ccc2N)cc1
Activity (HCT-116): 420 nM

CNC(=O)[C@@H](N)c1ccc(C(=O)Nc2cc(-c3cccs3)ccc2N)cc1
Activity (HCT-116): 480 nM

NC(=O)[C@H](N)Cc1ccc(C(=O)Nc2cc(-c3cccs3)ccc2N)cc1
Activity (HCT-116): 390 nM

NC(=O)[C@@H](N)c1ccc(C(=O)Nc2cc(-c3cccs3)ccc2N)cc1
Activity (HCT-116): 510 nM

CNC(=O)C(NS(C)(=O)=O)c1ccc(C(=O)Nc2cc(-c3cccs3)ccc2N)cc1 (stereo unspecified)
Activity (HCT-116): 780 nM

NC(=O)[C@@H](N)Cc1ccc(C(=O)Nc2cc(-c3cccs3)ccc2N)cc1
Activity (HCT-116): 260 nM

Nc1ccc(-c2cccs2)cc1NC(=O)c1ccccc1
logD [1]: 2.7
Activity (HCT-116): 720 nM

CCOC(=O)C(N)c1ccc(C(=O)Nc2cc(-c3cccs3)ccc2N)cc1 (stereo unspecified)
IC50 [36]: 5.7 µM
Activity (HCT-116): 1100 nM

CNC(=O)C(NC(=O)OC)c1ccc(C(=O)Nc2cc(-c3cccs3)ccc2N)cc1 (stereo unspecified)
Activity (HCT-116): 410 nM
